Results collected from several papers.
Protocols differ between the studies behind these lines.
Target: Sodium-dependent dopamine transporter (SLC6A3, Homo sapiens, UniProt Q01959)

SMILES	read-out	action	method	cell line	tested at	inhibition [%]
Nc1ccc(-c2ccncc2)cc1NC(=O)N1CCCC1	ligand displacement	–	radioligand	–	10 µM	21
Clc1ccc(C(c2ccccc2)c2nnnn2CCCN2CCC(CCCc3ccccc3)CC2)cc1 (stereo not drawn)	transporter uptake	inhibitor	–	HEK293	1 µM	89.6
COc1cc(NC(C)=O)c(Cl)cc1C(=O)Nc1nccs1	cell-free assay	–	–	–	10 µM	5.5
O=C1N=C(N2CCCCN2)S/C1=C\c1ccc(F)cc1O	ligand displacement	–	radioligand	–	10 µM	< 10
N#Cc1cc(Cn2c(N3CCCC3)nc3ccccc32)ccc1F	ligand displacement	–	–	–	10 µM	19.3
CCN(CC)c1ccc(C2Nc3ccc(C(=O)c4ccccc4)cc3NC3=C2C(=O)CC(C)(C)C3)cc1 (stereo not drawn)	ligand displacement	–	radioligand	–	10 µM	69
Cc1cc(-c2nc(CN3CCNCC3)no2)cc2c1C(=O)N(Cc1ccc(OC(F)(F)F)cc1)C2	ligand displacement	–	radioligand	–	10 µM	44
Oc1cccc(Nc2nc(-c3ccc(F)cc3F)cs2)c1	cell-free assay	–	–	–	10 µM	49.8
Fc1ccc(C(c2ccc(F)cc2)c2nnnn2CCCCN2CCN(CCCc3ccccc3)CC2)cc1	transporter uptake	inhibitor	–	HEK293	1 µM	56.2
CCN(Cc1ccccc1C(F)(F)F)C(=O)C1CCN(S(=O)(=O)c2ccc3[nH]ncc3c2)CC1	ligand displacement	–	radioligand	–	10 µM	39
CCCNc1nc2ccccc2n1Cc1ccc(Cl)cc1	ligand displacement	–	–	–	10 µM	24.3
Clc1ccc(C(c2ccc(Cl)cc2)c2nnnn2CCCCN2CCN(Cc3ccccc3)CC2)cc1	transporter uptake	inhibitor	–	HEK293	1 µM	91.7
